From ChEMBL document CHEMBL4350973, “CF2H, a Functional Group-Dependent Hydrogen-Bond Donor: Is It a More or Less Lipophilic Bioisostere of OH, SH, and CH3?” (J Med Chem, 2019) come the findings set out here.

Molecules are shown by their SMILES.

One data set is described as follows: Lipophilicity, log P of the compound. As to conditions: octanol/water. The format is physicochemical. The method, boiled down: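 Shake-flask partition between mutually pre-saturated octanol and water (at least 24 h pre-saturation). Compound dissolved at 10 mM in water-saturated octanol; water/octanol volume ratio set by preliminary runs according to polarity. Phases centrifuged 3000 rpm, 5 min; diluted octanol aliquot read by UV absorbance at λmax (range 0.2-1). Water concentration obtained by difference; log P from volume ratio; triplicates.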
As usually defined, the logP is a log measure of how a compound divides between an organic and an aqueous phase. Low values mean lower lipophilicity, high ones higher lipophilicity. Molecule `CCCc1ccccc1` had a logP of 3.7.

The next data set is described as follows: Octanol/water partition co-efficient, log P of compound by UV-spectrophotometry-based shake-flask method. The data set is classed as physicochemical.
Conditions: not given
The method, boiled down: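 Shake-flask partition between octanol and water, each pre-saturated with the other phase for at least 24 h. Compound dissolved at 10 mM in water-saturated octanol; water/octanol volume ratio set from preliminary runs according to polarity. Phases centrifuged 3000 rpm, 5 min. Diluted octanol phase read by UV absorbance at λmax, absorbance kept within 0.2-1. Water concentration obtained by difference; log P from the volume ratio. Triplicates.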
For `Cc1ccc(Br)cc1`, the logP is 2.91.

`CS(=O)(=O)c1ccc([N+](=O)[O-])cc1` showed a logP of 0.61.

The molecule `CSCCc1ccccc1` yielded a logP of 2.95.

`[O-][S+](CCc1ccccc1)C(F)F` (centres undefined) returned a logP of 1.42.

Regarding `FC(F)c1ccccc1`, the logP was 2.4.

Molecule `FC(F)SCCc1ccccc1` displayed a logP of 3.16.

`O=[N+]([O-])c1ccc([S+]([O-])C(F)F)cc1` (centres undefined): the logP amounted to 1.37.

Molecule `C[S+]([O-])CCc1ccccc1` (centres undefined) yielded a lipophilicity (logP) of 0.63.

`N#Cc1ccc(C(F)F)cc1` gave a logP of 1.75.

With `Cc1ccc(C(F)F)cc1`, the logP is 2.94.

As for `FC(F)CCc1ccccc1`, the logP is 3.02.

`Cc1ccc([N+](=O)[O-])cc1` [4-NITROTOLUENE] displayed a logP of 2.35.

In the case of `FC(F)OCCc1ccccc1`, the logP worked out at 3.16.

On to `C[S+]([O-])c1ccc([N+](=O)[O-])cc1` (centres undefined), for which the logP turned out to be 0.49.

For the molecule `O=C1c2ccccc2C(=O)N1C(F)F`, the logP was found to be 1.53.

As for `Cc1ccc(C#N)cc1`, the logP amounted to 2.

`COCCc1ccccc1` gave a logP of 2.23.

Take `Cc1ccc(C)cc1` [P-XYLENE]: the logP was 3.08.

As to `COc1ccc(C)cc1`, the lipophilicity (logP) was 2.67.

The molecule `O=C(OC(F)F)c1ccccc1` returned a logP of 2.66.

For the molecule `FC(F)c1ccc(Br)cc1`, the logP worked out at 2.78.

Consider `COC(=O)c1ccccc1` [METHYL BENZOATE], for which the logP was 2.27.

As to `O=[N+]([O-])c1ccc(S(=O)(=O)C(F)F)cc1`, the logP is 1.7.

`COc1ccc(C(F)F)cc1` registered a logP of 2.61.

Turning to `CN1C(=O)c2ccccc2C1=O`, the logP came to 1.33.

`O=[N+]([O-])c1ccc(C(F)F)cc1` gave a logP of 2.12.

Molecule `CS(=O)(=O)CCc1ccccc1` registered a logP of 0.82.

Molecule `O=S(=O)(CCc1ccccc1)C(F)F` showed a logP of 1.87.
